Measurements reported in ChEMBL document CHEMBL1156517, “Targeting thyroid hormone receptor-beta agonists to the liver reduces cholesterol and triglycerides and improves the therapeutic index” (Proc Natl Acad Sci U S A, 2007).
The source made the active and inactive calls. No cut-off for these calls is given here.

Assays:
[1] = test system: Rattus norvegicus; assay: Toxicity in Sprague-Dawley rat assessed as suppression of thyroid hormone axis measured by decrease in total 3,5,3',5'-tetraiodo-L-thyronine level at 30 mg/kg, po after 7 weeks; assay type: organism-based; set-up: dose 30 mg/kg, route oral; conditions: in vivo, 1176 h
[2] = test system: Rattus norvegicus; assay: Toxicity in Sprague-Dawley rat assessed as suppression of thyroid hormone axis measured by decrease in free 3,5,3',5'-tetraiodo-L-thyronine level at 30 mg/kg, po after 7 weeks; assay type: organism-based; set-up: dose 30 mg/kg, route oral; conditions: in vivo, 1176 h
Outline: (§1)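 Male SD rats (n = 5–6 per group; baseline group n = 8) given vehicle (0.5% CMC/1% Lutrol F68) or drug orally once daily. One group per cohort weighed and killed by decapitation without anesthesia after 1, 2, 4 and 7 weeks. Trunk-blood serum assayed for total/free T3 and T4; TSH by [125I] radioimmunoassay with magnetic separation. Pituitary TSHβ mRNA also measured.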

[3] = test system: Rattus norvegicus; assay: Toxicity in Sprague-Dawley rat assessed as suppression of thyroid hormone axis measured by decrease in serum TSH level at 30 mg/kg, po after 7 weeks; assay type: organism-based; set-up: dose 30 mg/kg, route oral; conditions: in vivo, 1176 h
[4] = test system: Rattus norvegicus; assay: Toxicity in Sprague-Dawley rat assessed as suppression of thyroid hormone axis measured by decrease in TSH-beta mRNA level at 30 mg/kg, po after 7 weeks; assay type: organism-based; set-up: dose 30 mg/kg, route oral; conditions: in vivo, 1176 h; outline: as §1
[5] = test system: Mus musculus; assay: Effect on hepatic LDLR mRNA level in diet-induced obese C57BL/6 mouse at 10 mg/kg, po after 8 hrs by RT-PCR; assay type: functional
Outline: (§2)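 Single oral dose in male DIO mice: C57BL/6 mice, about 4 weeks old at start, fed a 60% fat (by kcal) diet for about 170 days. Hepatic LDLR mRNA read out at early time points (3 and 8 h) after dosing.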

[6] = test system: Rattus norvegicus; assay: Effect on body weight in Sprague-Dawley rat at 1 mg/kg/day, po after 8 days; assay type: functional
[7] = test system: Rattus norvegicus; assay: Effect on food intake in Sprague-Dawley rat at 1 mg/kg/day, po after 8 days; assay type: functional
[8] = biological target: Thyroid hormone receptor alpha (Homo sapiens, UniProt P10827); assay: Displacement of [125I]T3 from recombinant thyroid hormone receptor alpha expressed in sf9 cells by scintillation proximity assay
Chain of Thyroid hormone receptor alpha (P10827 whole entry): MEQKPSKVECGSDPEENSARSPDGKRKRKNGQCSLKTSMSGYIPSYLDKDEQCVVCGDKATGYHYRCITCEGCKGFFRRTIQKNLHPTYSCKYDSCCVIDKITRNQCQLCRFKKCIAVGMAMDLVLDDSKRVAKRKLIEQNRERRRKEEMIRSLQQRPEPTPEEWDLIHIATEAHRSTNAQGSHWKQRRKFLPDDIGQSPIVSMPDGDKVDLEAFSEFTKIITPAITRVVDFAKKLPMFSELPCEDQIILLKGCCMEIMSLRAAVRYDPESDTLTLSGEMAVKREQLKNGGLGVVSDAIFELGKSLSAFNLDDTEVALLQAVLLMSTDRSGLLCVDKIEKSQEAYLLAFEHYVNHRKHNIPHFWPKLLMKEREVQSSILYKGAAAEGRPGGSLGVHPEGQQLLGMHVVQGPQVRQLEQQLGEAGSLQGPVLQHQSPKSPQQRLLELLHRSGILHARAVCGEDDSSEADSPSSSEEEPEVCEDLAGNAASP

[9] = biological target: Thyroid hormone receptor beta (Homo sapiens, UniProt P10828); assay: Displacement of [125I]T3 from recombinant thyroid hormone receptor beta expressed in sf9 cells by scintillation proximity assay
Chain of Thyroid hormone receptor beta (P10828 whole entry): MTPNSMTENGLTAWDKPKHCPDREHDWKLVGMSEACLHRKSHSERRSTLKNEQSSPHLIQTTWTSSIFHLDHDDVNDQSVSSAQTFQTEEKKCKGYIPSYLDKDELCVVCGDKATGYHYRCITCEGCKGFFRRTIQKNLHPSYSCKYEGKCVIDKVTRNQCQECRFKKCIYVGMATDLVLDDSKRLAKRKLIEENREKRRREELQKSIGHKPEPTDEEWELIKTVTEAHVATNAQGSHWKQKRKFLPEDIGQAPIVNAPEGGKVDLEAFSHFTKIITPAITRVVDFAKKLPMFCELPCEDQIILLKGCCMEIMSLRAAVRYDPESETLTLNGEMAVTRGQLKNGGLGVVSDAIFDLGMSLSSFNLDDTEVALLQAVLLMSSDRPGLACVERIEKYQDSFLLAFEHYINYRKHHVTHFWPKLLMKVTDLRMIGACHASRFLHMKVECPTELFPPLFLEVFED

[10] = (§3) Activity of CYP3A in Sprague-Dawley rat liver microsome; assay type: ADME; conditions: microsomes
[11] = test system: CYP3A; assay: as §3; assay type: ADME; conditions: Sprague-Dawley, liver microsomes
[12] = Inhibition of CYP3A in Sprague-Dawley rat liver microsome at 10 uM; assay type: ADME; conditions: microsomes
[13] = test system: Hepatocyte; assay: Cmax per10'6 cells in Sprague-Dawley rat hepatocytes at 10 uM; assay type: ADME, Liver; set-up: dose 10 uM
Outline: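 Freshly isolated rat hepatocytes were incubated with compound. Intracellular levels of the active phosphonate were followed over time and expressed per 10⁶ cells, giving Cmax and tmax.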

[14] = Clearance in Sprague-Dawley rat at 3 mg/kg, iv; assay type: ADME, organism-based; set-up: dose 3 mg/kg, route intravenous; conditions: in vivo
Outline: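 Male SD rats received a single i.v. dose. Clearance and other PK parameters came from plasma concentration–time profiles of both the prodrug and the active phosphonate, values reported as mean ± SEM.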

[15] = Volume of distribution in Sprague-Dawley rat at 3 mg/kg, iv; assay type: ADME, organism-based; set-up: dose 3 mg/kg, route intravenous; conditions: in vivo
[16] = test system: Mus musculus; assay: Decrease in plasma triglyceride level in po dosed diet-induced obese C57BL/6 mouse after 14 days; assay type: functional; set-up: scale not given: the % may be the effect or the level left
Outline: (§4)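 DIO mice were male C57BL/6 fed a 60%-fat (by kcal) diet from about 4 weeks of age for about 170 days. They were grouped (n = 8) to match cholesterol and body weight. Dosing was oral, once daily for 2 weeks, in 0.5% CMC/1% Lutrol F68. At kill, blood was taken by cardiac puncture for plasma TGs. The liver was removed and weighed, and hepatic TGs were measured.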

[17] = test system: Mus musculus; assay: Decrease in cholesterol level in wild-type C57BL/6 mouse at 5 mg/kg/day once daily for 7 days; assay type: functional, organism-based
[18] = test system: Mus musculus; assay: Decrease in liver triglyceride level in po dosed diet-induced obese C57BL/6 mouse after 14 days; assay type: functional; set-up: scale not given: the % may be the effect or the level left; outline: as §4
[19] = test system: Mus musculus; assay: Decrease in cholesterol level in LDLR deficient C57BL/6 mouse at 0.5 mg/kg/day once daily for 7 days; assay type: functional, organism-based
[20] = test system: Mus musculus; assay: Decrease in cholesterol level in LDLR deficient C57BL/6 mouse at 5 mg/kg/day once daily for 7 days; assay type: functional, organism-based
[21] = test system: Mus musculus; assay: Decrease in liver weight in po dosed diet-induced obese C57BL/6 mouse after 14 days; assay type: functional; set-up: scale not given: the % may be the effect or the level left; outline: as §4
[22] = test system: Mus musculus; assay: Decrease in cholesterol level in wild-type C57BL/6 mouse at 0.5 mg/kg/day once daily for 7 days; assay type: functional, organism-based
[23] = test system: Mus musculus; assay: Effect on hepatic LDLR mRNA level in LDLR deficient C57BL/6 mouse at 5 mg/kg/day once daily for 7 days; assay type: functional
[24] = test system: Mus musculus; assay: Decrease in body weight in diet-induced obese C57BL/6 mouse at 30 mg/kg/day, po; assay type: functional; set-up: scale not given: the % may be the effect or the level left
[25] = test system: Mus musculus; assay: Effect on hepatic LDLR mRNA level in wild-type C57BL/6 mouse at 5 mg/kg/day once daily for 7 days; assay type: functional
[26] = test system: Rattus norvegicus; assay: Effect on fasting blood glucose level in Sprague-Dawley rat at 1 mg/kg/day, po after 8 days by oral glucose tolerance test; assay type: functional
[27] = test system: Rattus norvegicus; assay: Effect on plasma insulin level in Sprague-Dawley rat at 1 mg/kg/day, po after 8 days; assay type: functional
[28] = test system: Rattus norvegicus; assay: Effect on plasma fatty acid level in Sprague-Dawley rat at 1 mg/kg/day, po after 8 days; assay type: functional
[29] = test system: Mus musculus; assay: Effect on hepatic LDLR mRNA level in diet-induced obese C57BL/6 mouse at 10 mg/kg, po after 3 hrs by RT-PCR; assay type: functional; outline: as §2
[30] = test system: Rattus norvegicus; assay: Effect on body weight in Sprague-Dawley rat at 10 mg/kg/day, po after 8 days; assay type: functional
[31] = test system: Rattus norvegicus; assay: Effect on food intake in Sprague-Dawley rat at 10 mg/kg/day, po after 8 days; assay type: functional
[32] = test system: Rattus norvegicus; assay: Effect on fasting blood glucose level in Sprague-Dawley rat at 10 mg/kg/day, po after 8 days by oral glucose tolerance test; assay type: functional
[33] = test system: Rattus norvegicus; assay: Effect on plasma insulin level in Sprague-Dawley rat at 10 mg/kg/day, po after 8 days; assay type: functional
[34] = test system: Rattus norvegicus; assay: Effect on plasma fatty acid level in Sprague-Dawley rat at 10 mg/kg/day, po after 8 days; assay type: functional
[35] = test system: Rattus norvegicus; assay: Effect on body weight in Sprague-Dawley rat at 50 mg/kg/day, po after 8 days; assay type: functional
[36] = test system: Rattus norvegicus; assay: Effect on food intake in Sprague-Dawley rat at 50 mg/kg/day, po after 8 days; assay type: functional
[37] = test system: Rattus norvegicus; assay: Effect on fasting blood glucose level in Sprague-Dawley rat at 50 mg/kg/day, po after 8 days by oral glucose tolerance test; assay type: functional
[38] = test system: Rattus norvegicus; assay: Effect on plasma insulin level in Sprague-Dawley rat at 50 mg/kg/day, po after 8 days; assay type: functional
[39] = test system: Rattus norvegicus; assay: Effect on plasma fatty acid level in Sprague-Dawley rat at 50 mg/kg/day, po after 8 days; assay type: functional
[40] = test system: Mus musculus; assay: Reduction in plasma cholesterol level in po dosed diet-induced obese C57BL/6 mouse after 2 weeks; assay type: functional; set-up: scale not given: the % may be the effect or the level left
Outline: (§5)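 Male C57BL/6 mice, about 4 weeks old, fed a high-fat diet (60% kcal fat) for about 170 days. Assigned to groups (n = 8) matched for cholesterol and body weight. Dosed orally once daily in 0.5% CMC/1% Lutrol F68 for 2 weeks. Baseline blood taken by tail nick. At end, cardiac-puncture blood used for cholesterol, TGs, glucose and thyroid hormones; liver weighed and hepatic TGs measured.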

[41] = test system: Mus musculus; assay: Reduction in plasma cholesterol level in diet-induced obese C57BL/6 mouse at 3 mg/kg/day, po; assay type: functional; set-up: scale not given: the % may be the effect or the level left; outline: as §5
[42] = test system: Rattus norvegicus; assay: Increase in hepatic LDLR mRNA level in thyroidectomized Sprague-Dawley rat at 5 mg/kg after 24 hrs by RT-PCR relative to control; assay type: functional
Outline: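 Male thyroidectomized SD rats given 5 mg/kg, with a parallel T₃ arm at 0.5 mg/kg. Hepatic LDLR mRNA quantified by quantitative real-time PCR.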

[43] = test system: Mus musculus; assay: Decrease in plasma triglyceride level in diet-induced obese C57BL/6 mouse at 3 mg/kg/day, po after 14 days; assay type: functional; set-up: scale not given: the % may be the effect or the level left; outline: as §4
[44] = test system: Mus musculus; assay: Decrease in liver triglyceride level in diet-induced obese C57BL/6 mouse at 3 mg/kg/day, po after 14 days; assay type: functional; set-up: scale not given: the % may be the effect or the level left; outline: as §4
[45] = test system: Mus musculus; assay: Reduction in blood glucose level in po dosed diet-induced obese C57BL/6 mouse; assay type: functional, organism-based; outline: as §5
[46] = species on record: Rattus norvegicus; assay: Reduction in plasma cholesterol level in cholesterol fed Sprague-Dawley rat; assay type: functional
[47] = test system: Rattus norvegicus; assay: Effect on malic enzyme mRNA expression in po dosed Sprague-Dawley rat liver; assay type: functional, organism-based; conditions: TDE = time-dependent effect
Outline: (§6)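 Killed 3, 8 and 24 h post-dose under 2.5% isoflurane. Pituitary and thyroid snap-frozen; liver, heart, soleus, spleen and kidney freeze-clamped. mRNA by quantitative real-time PCR, expressed as fold-change vs vehicle.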

[48] = test system: Rattus norvegicus; assay: Effect on SREBP-1c mRNA expression in po dosed Sprague-Dawley rat liver; assay type: functional, organism-based; conditions: TDE = time-dependent effect
[49] = test system: Rattus norvegicus; assay: Effect on LDLR mRNA expression in po dosed Sprague-Dawley rat liver; assay type: functional, organism-based; conditions: TDE = time-dependent effect
[50] = test system: Rattus norvegicus; assay: Effect on type 1 iodothyronine deiodinase mRNA expression in po dosed Sprague-Dawley rat liver; assay type: functional, organism-based; conditions: TDE = time-dependent effect; outline: as §6

For `Cc1cc(OCP2(=O)OCC[C@@H](c3cccc(Cl)c3)O2)cc(C)c1Cc1ccc(O)c(C(C)C)c1` (stereo not given in full) [MB07811], the Activity [1] was “Active”, the Activity [2] was “Active” and the Activity [3] was “Active”. The Activity [4] was “Active”, the “fold change (FC)” value [5] was 2.01 and the Activity [6] was 42.8 g. It also gave an Activity [7] of 15.1%, a Ki [8] of 12.5 µM and a Ki [9] of 14.6 µM. The Vmax [10] was 2.74 nmol/min/mg, the Km [11] was 18.8 µM and the Activity [12] was “Not Active”. It also gave a Cmax [13] of 1.03 nmol, a clearance [14] of 193 mL/min/kg and a Vd [15] of 14.8 L/kg. For the same compound, the Activity [16] was 40%, the Activity [17] was “Active” and the Activity [18] was 42%. For the same compound, the Activity [19] was “inactive”, the Activity [20] was “inactive” and the Activity [21] was 42%. The Activity [22] was “Active”, the Activity [23] was -10.8% and the Activity [24] was 3%. For the same compound, the Activity [25] was -31.8%, the Activity [26] was 9 mg/dL and the Activity [27] was 0.424 ng/mL. For the same compound, the Activity [28] was 0.454 mM, the “fold change (FC)” value [29] was 1.23 and the Activity [30] was 37.9 g. It also gave an Activity [31] of 14.6%, an Activity [32] of 11.8 mg/dL and an Activity [33] of 0.342 ng/mL. For the same compound, the Activity [34] was 0.541 mM, the Activity [35] was 49.3 g and the Activity [36] was 15.6%. It also gave an Activity [37] of -0.5 mg/dL, an Activity [38] of 0.402 ng/mL and an Activity [39] of 0.524 mM. For the same compound, the Activity [40] was 61%, the Activity [41] was 51% and the “fold change (FC)” value [42] was 21.063. For the same compound, the Activity [43] was 38%, the Activity [44] was 69% and the Activity [45] was “Active”. For the same compound, the ED50 [46] was 0.4 mg/kg, the Activity [47] was “tde” and the Activity [48] was “tde”. For the same compound, the Activity [49] was “tde” and the Activity [50] was “tde”.
